Columns and labels:
[1] = Intrinsic clearance in rat liver microsomes at 1 uM measured after 1 hr by LC-MS/MS method; assay type: ADME, microsome; settings: read-out: CLH
[2] = Half life in rat liver microsomes at 1 uM preincubated for 10 mins followed by NADPH addition measured after 1 hr by LC-MS/MS method; assay type: ADME, microsome
[3] = Cmax in Sprague-Dawley rat at 2 mg/kg, iv by LC-MS/MS method; assay type: ADME, organism-based; set-up: dose 2 mg/kg, route intravenous; settings: in vivo
In short: (§1)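 Single intravenous dose of 2 mg/kg given to Sprague-Dawley rats. Values are the mean ± SD of three independent determinations.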

[4] = Solubility of the compound in DMSO by UV-metric method; assay type: physicochemical
[5] = Stability in rat liver microsomes assessed as compound remaining at 1 uM preincubated for 10 mins followed by NADPH addition measured after 1 hr by LC-MS/MS method; assay type: ADME, microsome; settings: read-out: Stability
[6] = Aqueous solubility of the compound at pH 2.0 by UV-metric method; assay type: physicochemical
[7] = Stability in human liver microsomes assessed as compound remaining at 1 uM in absence of NADPH regenerating system measured after 1 hr by LC-MS/MS method; assay type: ADME, microsome; settings: read-out: Stability
In short: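 Liver microsomal incubation ran for 60 min without the NADPH regenerating system, which was replaced by buffer. Read-out was percent compound remaining.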

[8] = AUC (0 to t) in Sprague-Dawley rat at 2 mg/kg, iv by LC-MS/MS method; assay type: ADME, organism-based; settings: in vivo; in short: as §1
[9] = Half life in Sprague-Dawley rat at 2 mg/kg, iv by LC-MS/MS method; assay type: ADME, organism-based; settings: in vivo; in short: as §1
hERG (KCNH2) = hERG (KCNH2) (Homo sapiens, UniProt Q12809); test: Inhibition of human ERG at 40 uM by Qpatch assay relative to control
Chain of hERG (KCNH2) (Q12809 whole entry): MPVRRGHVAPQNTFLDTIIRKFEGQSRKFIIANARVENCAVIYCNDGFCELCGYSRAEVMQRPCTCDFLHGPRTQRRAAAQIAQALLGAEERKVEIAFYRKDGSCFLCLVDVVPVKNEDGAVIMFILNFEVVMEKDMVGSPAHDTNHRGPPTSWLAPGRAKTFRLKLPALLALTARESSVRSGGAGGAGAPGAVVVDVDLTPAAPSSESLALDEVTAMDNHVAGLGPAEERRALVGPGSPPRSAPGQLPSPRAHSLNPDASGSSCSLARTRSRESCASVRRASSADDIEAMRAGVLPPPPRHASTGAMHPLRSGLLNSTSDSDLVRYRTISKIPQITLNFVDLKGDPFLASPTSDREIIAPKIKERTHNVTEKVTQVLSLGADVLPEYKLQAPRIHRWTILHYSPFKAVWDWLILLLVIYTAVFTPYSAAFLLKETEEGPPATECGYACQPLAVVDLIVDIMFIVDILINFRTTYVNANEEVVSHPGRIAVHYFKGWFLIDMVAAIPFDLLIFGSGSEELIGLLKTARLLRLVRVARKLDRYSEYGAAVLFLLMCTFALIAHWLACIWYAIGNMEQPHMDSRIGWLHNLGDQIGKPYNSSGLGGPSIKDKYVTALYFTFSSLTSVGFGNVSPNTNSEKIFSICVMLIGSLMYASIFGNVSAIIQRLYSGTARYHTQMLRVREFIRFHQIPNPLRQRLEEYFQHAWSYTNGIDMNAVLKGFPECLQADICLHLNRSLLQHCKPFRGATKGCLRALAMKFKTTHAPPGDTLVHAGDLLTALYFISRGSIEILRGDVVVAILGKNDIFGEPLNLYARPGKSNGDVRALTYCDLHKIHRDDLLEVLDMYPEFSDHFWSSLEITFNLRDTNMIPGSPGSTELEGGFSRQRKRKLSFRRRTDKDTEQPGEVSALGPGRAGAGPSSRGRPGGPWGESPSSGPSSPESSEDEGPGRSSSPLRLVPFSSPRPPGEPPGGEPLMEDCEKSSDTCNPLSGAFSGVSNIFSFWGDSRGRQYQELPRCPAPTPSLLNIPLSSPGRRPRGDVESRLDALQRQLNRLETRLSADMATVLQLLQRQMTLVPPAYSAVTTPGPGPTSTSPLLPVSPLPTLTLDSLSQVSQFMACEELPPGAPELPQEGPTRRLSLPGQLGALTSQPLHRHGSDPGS
In short: (§2)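 hERG current was recorded by automated patch clamp (Qpatch 16×) in CHO cells expressing hERG.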

[10] = AUC (0 to infinity) in Sprague-Dawley rat at 2 mg/kg, iv by LC-MS/MS method; assay type: ADME, organism-based; set-up: dose 2 mg/kg, route intravenous, time infinity; settings: in vivo; in short: as §1
[11] = Clearance in Sprague-Dawley rat at 2 mg/kg, iv by LC-MS/MS method; assay type: ADME, organism-based; settings: in vivo; in short: as §1
[12] = Distribution coefficient, logD of the compound at pH 7.4 by UV-metric method; assay type: physicochemical; settings: octanol/water
[13] = target: Voltage-gated inwardly rectifying potassium channel KCNH2 (Homo sapiens, UniProt Q12809); test: Inhibition of human ERG by Qpatch assay; in short: as §2
Chain of Voltage-gated inwardly rectifying potassium channel KCNH2 (Q12809 whole entry): as above

[14] = Intrinsic clearance in rat liver at 1 uM measured after 1 hr by LC-MS/MS method; assay type: ADME, tissue-based; settings: read-out: CLH
CYP1A2 = target: T1, CYP1A2 (Homo sapiens, UniProt P05177); test: Inhibition of CYP1A2 in human liver microsomes at 10 uM using phenacetin as the substrate preincubated for 10 mins followed by NADPH addition measured after 10 mins by LC-MS/MS method; assay type: ADME; settings: probe phenacetin
T1 sequence (P05177 whole entry): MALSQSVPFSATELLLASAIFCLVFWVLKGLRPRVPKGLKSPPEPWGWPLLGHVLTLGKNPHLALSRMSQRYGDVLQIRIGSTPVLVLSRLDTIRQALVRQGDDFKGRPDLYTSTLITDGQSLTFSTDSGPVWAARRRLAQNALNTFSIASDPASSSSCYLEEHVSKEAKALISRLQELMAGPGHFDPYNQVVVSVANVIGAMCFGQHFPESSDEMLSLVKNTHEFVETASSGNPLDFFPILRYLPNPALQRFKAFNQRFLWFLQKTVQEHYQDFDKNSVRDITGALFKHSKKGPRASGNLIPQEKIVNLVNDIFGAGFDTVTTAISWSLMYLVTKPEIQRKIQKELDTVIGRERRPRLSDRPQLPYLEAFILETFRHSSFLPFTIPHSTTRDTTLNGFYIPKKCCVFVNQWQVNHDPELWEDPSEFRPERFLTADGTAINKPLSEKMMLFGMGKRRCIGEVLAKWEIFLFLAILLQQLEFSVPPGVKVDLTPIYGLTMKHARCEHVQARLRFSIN
In short: (§3)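 Each CYP isoform was tested at 10 μM compound. Positive controls: α-naphthoflavone (CYP1A2), sulfaphenazole (CYP2C9), ticlopidine (CYP2C19), quinidine (CYP2D6), ketoconazole (CYP3A4).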

[15] = Volume of distribution at steady state in Sprague-Dawley rat at 2 mg/kg, iv by LC-MS/MS method; assay type: ADME, organism-based; settings: in vivo, read-out: Vdss
In short: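 Sprague-Dawley rats receive a single intravenous dose of 2 mg/kg. Pharmacokinetic parameters derived are C0, clearance, Vss, T1/2, AUC(0−t) and AUC(0−∞). Values are averages of three independent determinations, reported as mean ± SD.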

[16] = Stability in rat liver microsomes assessed as compound remaining at 1 uM in absence of NADPH regenerating system measured after 1 hr by LC-MS/MS method; assay type: ADME, microsome; settings: read-out: Stability
In short: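 Control incubation with rat liver microsomes: buffer replaces the NADPH regenerating system for the whole 60 min incubation. Read-out is percent of parent compound remaining.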

[17] = Stability in Sprague-Dawley rat blood plasma assessed as compound remaining at 2 uM measured after 60 mins by LC-MS/MS method; assay type: ADME, cell-free; settings: read-out: Stability
CYP3A4 = CYP3A4 (Homo sapiens, UniProt P08684); test: Inhibition of CYP3A4 in human liver microsomes at 10 uM using midozolam as substrate preincubated for 10 mins followed by NADPH addition measured after 10 mins by LC-MS/MS method; assay type: ADME; settings: probe midozolam; in short: as §3
Chain of CYP3A4 (P08684 whole entry): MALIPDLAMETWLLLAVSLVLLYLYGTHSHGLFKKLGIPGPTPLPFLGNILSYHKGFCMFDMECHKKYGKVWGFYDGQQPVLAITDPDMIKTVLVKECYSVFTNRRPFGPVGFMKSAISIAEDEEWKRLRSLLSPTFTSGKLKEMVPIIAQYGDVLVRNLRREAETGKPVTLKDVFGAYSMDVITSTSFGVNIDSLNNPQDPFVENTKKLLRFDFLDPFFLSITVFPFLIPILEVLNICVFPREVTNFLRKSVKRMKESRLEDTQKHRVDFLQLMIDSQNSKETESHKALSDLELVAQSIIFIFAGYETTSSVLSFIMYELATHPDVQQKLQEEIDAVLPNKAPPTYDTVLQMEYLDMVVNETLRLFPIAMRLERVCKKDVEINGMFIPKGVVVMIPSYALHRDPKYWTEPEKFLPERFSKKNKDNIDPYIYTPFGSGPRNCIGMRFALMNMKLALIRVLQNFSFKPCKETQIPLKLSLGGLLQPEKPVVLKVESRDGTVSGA

[18] = Stability in Sprague-Dawley rat blood plasma assessed as compound remaining at 2 uM measured after 120 mins by LC-MS/MS method; assay type: ADME, cell-free; settings: read-out: Stability
[19] = Aqueous solubility of the compound at pH 7.4 by UV-metric method; assay type: physicochemical
[20] = Intrinsic clearance in human liver at 1 uM measured after 1 hr by LC-MS/MS method; assay type: ADME, tissue-based; settings: read-out: CLH
[21] = Initial concentration in Sprague-Dawley rat at 2 mg/kg, iv by LC-MS/MS method; assay type: ADME, organism-based; settings: in vivo; in short: as §1
[22] = Stability in human liver microsomes assessed as compound remaining at 1 uM preincubated for 10 mins followed by NADPH addition measured after 1 hr by LC-MS/MS method; assay type: ADME, microsome; settings: read-out: Stability
CYP2C19 = CYP2C19 (Homo sapiens, UniProt P33261); test: Inhibition of CYP2C19 in human liver microsomes at 10 uM using S-mephenytoin as substrate preincubated for 10 mins followed by NADPH addition measured after 10 mins by LC-MS/MS method; assay type: ADME; settings: probe S-mephenytoin; in short: as §3
Chain of CYP2C19 (P33261 whole entry): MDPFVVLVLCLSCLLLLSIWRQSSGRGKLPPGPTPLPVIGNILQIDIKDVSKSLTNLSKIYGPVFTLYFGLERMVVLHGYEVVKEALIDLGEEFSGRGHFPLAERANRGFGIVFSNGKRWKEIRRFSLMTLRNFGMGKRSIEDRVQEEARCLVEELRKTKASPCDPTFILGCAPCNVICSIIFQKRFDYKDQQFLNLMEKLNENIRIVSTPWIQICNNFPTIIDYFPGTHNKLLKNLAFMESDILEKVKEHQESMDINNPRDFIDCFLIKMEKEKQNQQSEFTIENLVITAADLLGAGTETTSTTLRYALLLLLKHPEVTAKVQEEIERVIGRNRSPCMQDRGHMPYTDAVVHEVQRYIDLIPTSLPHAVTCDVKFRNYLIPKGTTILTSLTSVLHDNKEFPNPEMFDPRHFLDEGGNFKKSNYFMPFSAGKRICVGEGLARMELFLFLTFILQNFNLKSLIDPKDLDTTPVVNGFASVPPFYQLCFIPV

[23] = Partition coefficient, log P of the compound by UV-metric method; assay type: physicochemical; settings: octanol/water
[24] = Intrinsic clearance in human liver microsomes at 1 uM measured after 1 hr by LC-MS/MS method; assay type: ADME, microsome; settings: read-out: CLH
[25] = Half life in human liver microsomes at 1 uM preincubated for 10 mins followed by NADPH addition measured after 1 hr by LC-MS/MS method; assay type: ADME, microsome
CYP2C9 = CYP2C9 (Homo sapiens, UniProt P11712); test: Inhibition of CYP2C9 in human liver microsomes at 10 uM using diclofenac as substrate preincubated for 10 mins followed by NADPH addition measured after 10 mins by LC-MS/MS method; assay type: ADME; settings: probe diclofenac; in short: as §3
Chain of CYP2C9 (P11712 whole entry): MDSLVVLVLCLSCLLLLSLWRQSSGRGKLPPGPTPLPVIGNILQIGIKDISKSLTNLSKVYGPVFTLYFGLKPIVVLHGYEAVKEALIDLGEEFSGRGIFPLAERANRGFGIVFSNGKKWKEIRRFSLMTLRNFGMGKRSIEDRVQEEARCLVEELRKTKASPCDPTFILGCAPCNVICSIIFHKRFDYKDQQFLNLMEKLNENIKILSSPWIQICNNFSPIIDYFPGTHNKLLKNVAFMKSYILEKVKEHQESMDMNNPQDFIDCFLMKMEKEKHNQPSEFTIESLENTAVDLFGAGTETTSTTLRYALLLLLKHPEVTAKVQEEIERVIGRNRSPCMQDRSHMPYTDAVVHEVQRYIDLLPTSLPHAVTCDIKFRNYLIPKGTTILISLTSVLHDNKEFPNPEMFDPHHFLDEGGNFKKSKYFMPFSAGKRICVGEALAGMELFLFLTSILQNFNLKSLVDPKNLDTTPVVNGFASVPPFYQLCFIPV

CYP2D6 = CYP2D6 (Homo sapiens, UniProt P10635); test: Inhibition of CYP2D6 in human liver microsomes at 10 uM using dextromethorphan as substrate preincubated for 10 mins followed by NADPH addition measured after 10 mins by LC-MS/MS method; assay type: ADME; settings: probe dextromethorphan; in short: as §3
Chain of CYP2D6 (P10635 whole entry): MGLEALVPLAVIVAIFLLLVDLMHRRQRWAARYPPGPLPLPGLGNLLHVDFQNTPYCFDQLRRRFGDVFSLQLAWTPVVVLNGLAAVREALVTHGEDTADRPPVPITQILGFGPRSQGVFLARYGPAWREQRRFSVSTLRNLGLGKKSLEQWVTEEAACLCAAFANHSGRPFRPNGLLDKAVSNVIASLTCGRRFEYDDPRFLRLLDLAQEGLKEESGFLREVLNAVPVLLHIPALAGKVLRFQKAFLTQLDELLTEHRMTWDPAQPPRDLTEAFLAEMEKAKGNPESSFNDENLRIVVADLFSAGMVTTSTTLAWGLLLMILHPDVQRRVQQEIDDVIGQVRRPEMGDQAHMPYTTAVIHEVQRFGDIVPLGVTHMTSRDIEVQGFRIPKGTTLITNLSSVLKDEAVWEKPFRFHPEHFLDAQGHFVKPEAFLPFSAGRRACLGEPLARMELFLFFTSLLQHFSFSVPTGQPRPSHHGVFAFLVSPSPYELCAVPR

[26] = Dissociation constant, pKa of compound; assay type: physicochemical

C[C@@H]1CN(C(=O)c2nc(Nc3cc(C4CC4)[nH]n3)c3cc(Cl)ccc3n2)CCN1.Cl
microsomal CLint at 1 µM [1]: 33.2 µL/min/mg
half-life at 1 µM [2]: 41.8 min
Cmax [3]: 736 ng/mL
solubility [4]: > 30 mM
remaining at 1 h, 1 µM [5]: 36.9%
solubility [6]: > 10000 µg/mL
remaining at 1 h, 1 µM [7]: 103%
AUC(0-t) [8]: 465 ng·h/mL
half-life [9]: 87.6 min
inhibition at 40 µM (hERG (KCNH2)): 42%
AUC(0-inf) [10]: 472 ng·h/mL
clearance [11]: 70.7 mL/min/kg
logD [12]: 1.9
IC50 [13]: > 40 µM
CLint scaled at 1 µM [14]: 59.7 mL/min/kg
inhibition at 10 min, 10 µM (CYP1A2): 17.2%
Vd [15]: 6.43 L/kg
remaining at 1 h, 1 µM [16]: 97%
remaining at 1 h, 2 µM [17]: 110%
inhibition at 10 min, 10 µM (CYP3A4): 2.3%
remaining at 2 h, 2 µM [18]: 115%
solubility [19]: > 10000 µg/mL
CLint scaled at 1 µM [20]: 25.8 mL/min/kg
C0 [21]: 736 ng/mL
remaining at 1 h, 1 µM [22]: 41.9%
inhibition at 10 min, 10 µM (CYP2C19): 12.2%
logP [23]: 2.54
microsomal CLint at 1 µM [24]: 28.7 µL/min/mg
half-life at 1 µM [25]: 48.4 min
inhibition at 10 min, 10 µM (CYP2C9): 15.1%
inhibition at 10 min, 10 µM (CYP2D6): 1.8%
pKa [26]: 7.93
